# Data as given in ChEMBL document CHEMBL4004850, “Rational design of reversible inhibitors for trehalose 6-phosphate phosphatases” (Eur J Med Chem, 2017).
# B1: Trehalose-phosphatase (Brugia malayi), A8NS89 (protein)
# chain: MTETVTDQGKQRSSKLQKNEAAKDEQVEGKGKETLESGTDKSAEQNSSLLVGQPDVIDNDNVQTVDDFKNLMYKMQETRRAIVFALLNEKDLTKDDVEILKRAYEKLTDNQTHSFQREMCTLTTKLSVNIGDETRGLEKDLKYLDALMNIRREEPNLLWPIIMSRVDLFSILANYHPKGKETFLKEYEDTVKFLKTFISSEAITGKKPIFITDWDGTMKDYCSQYATNLQPVYSAVGMTRFAASFTRISAVLTAGPLRGPGILDLTAMPIDGPVMFSGSWGREWWLSGKRVVHQDGITDEGFNALQRLDDEMKDLLHTSDYAPFALVGSGVQRKVDRLTLGVQTVCHHVTSELSNRYQMAVKERMHRVDPNSQILVFDPSTELEVEVVAHNSGIIWNKGNGVERLIKSLGDSLQSPGKILICGDTLSDIPMVRQAVKQNPDGVLAIFVGAKMSLREEVKQVIGDESRCCFVSCPDVIHAAMSQILNEHCIGK
# B2: D-glycero-beta-D-manno-heptose-1,7-bisphosphate 7-phosphatase (Pseudomonas putida (strain ATCC 47054 / DSM 6125 / NCIMB 11950 /KT2440)), Q88RS0 (protein)
# chain: MKLLILDRDGVINYDSDAYIKTLEEWVPIPGSVDAIAQLSKAGWTVAVATNQSGIARGYYPLATLEAMHARLRALVAEQGGEVGHIVYCPHGPDEGCDCRKPKPGMLRAIAEHYQIGLEGVWFVGDSKGDLEAALAVGAQPVLVKTGKGERTLEKGVPETTLIFDDLAAIARELI
# Assays:
# [1] = target: T1, Trehalose-phosphatase (Brugia malayi) (UniProt A8NS89); assay: Inhibition of Brugia malayi T6PP using T6P as substrate assessed as fraction of enzyme unbound with compound by measuring ratio of initial velocities of T6P substrate hydrolysis in presence and absence of compound at 1 mM […] by BioMol green dye based HTS assay
# T1 sequence (whole entry): B1 chain
# Ascaris suum [2] = assay: Inhibition of Ascaris suum T6PP using T6P as substrate assessed as fraction of enzyme unbound with compound by measuring ratio of initial velocities of T6P substrate hydrolysis in presence and absence of compound at 1 mM after 5 mins by BioMol green dye based HTS assay
# Outline: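 T6P is at half saturation ([T6P] = Km), with and without 1 mM inhibitor, at 25 °C. Released phosphate is detected with dye (30 min incubation) by A625. The reported value is V_I/V, the initial-velocity ratio.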
# Shigella boydii [3] = assay: Inhibition of Shigella boydii T6PP using T6P as substrate assessed as fraction of enzyme unbound with compound by measuring ratio of initial velocities of T6P substrate hydrolysis in presence and absence of compound at 1 mM after 5 mins by BioMol green dye based HTS assay
# Outline: (§1)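 Freshly purified St-T6PP or Sb-T6PP (5–25 nM) in 50 mM Hepes pH 7.5, 25 mM NaCl, 2 mM MgCl₂, 5% glycerol at 25 °C. T6P at half saturation (Km) for each enzyme. Hydrolysis rate was compared with and without 1 mM inhibitor; phosphate read at 625 nm after 30 min incubation. The ratio VI/V gives the fraction of enzyme not inhibitor-bound.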
# [4] = test system: Salmonella enterica subsp. enterica serovar Typhimurium; assay: Inhibition of Salmonella typhimurium T6PP using T6P as substrate assessed as fraction of enzyme unbound with compound by measuring ratio of initial velocities of T6P substrate hydrolysis in presence and absence of compound at 1 mM after 5 mins by BioMol green dye based HTS assay; outline: as §1
# Trehalose-phosphatase [5] = target: T2, Trehalose-phosphatase (Brugia malayi, UniProt A8NS89); assay: Reversible competitive inhibition of Brugia malayi T6PP using T6P as substrate by Lineweaver-Burk plot analysis
# T2 sequence (A8NS89 whole entry): B1 chain
# Trehalose-phosphatase [6] = target: T2, Trehalose-phosphatase; assay: Competitive inhibition of Brugia malayi T6PP using T6P as substrate by Lineweaver-Burk plot analysis
# Outline: (§2)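 Continuous phosphate-release assay (EnzChek, MESG/purine nucleoside phosphorylase) at 25 °C. Initial velocities of T6P hydrolysis by T6PP were taken at varied T6P with inhibitor at 0, Ki and 2×Ki. Km and Vmax come from double-reciprocal plots.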
# [7] = Inhibition of Ascaris suum T6PP using T6P as substrate by Lineweaver-Burk plot analysis
# [8] = Inhibition of Shigella boydii T6PP using T6P as substrate by Lineweaver-Burk plot analysis; outline: as §2
# [9] = Inhibition of Salmonella typhimurium T6PP using T6P as substrate by Lineweaver-Burk plot analysis; set-up: species or system Salmonella enterica subsp. enterica serovar Typhimurium; outline: as §2
# Shigella boydii [10] = assay: Inhibition of Shigella boydii T6PP assessed as Vmax for substrate using T6P as substrate by Lineweaver-Burk plot analysis; outline: as §2
# Shigella boydii [11] = assay: Inhibition of Shigella boydii T6PP assessed as Km for substrate using T6P as substrate by Lineweaver-Burk plot analysis; outline: as §2
# Ascaris suum [12] = assay: Inhibition of Ascaris suum T6PP assessed as Vmax for substrate using T6P as substrate by Lineweaver-Burk plot analysis; outline: as §2
# Ascaris suum [13] = assay: Inhibition of Ascaris suum T6PP assessed as Km for substrate using T6P as substrate by Lineweaver-Burk plot analysis; outline: as §2
# [14] = test system: Salmonella enterica subsp. enterica serovar Typhimurium; assay: Inhibition of Salmonella typhimurium T6PP assessed as Vmax for substrate using T6P as substrate by Lineweaver-Burk plot analysis; outline: as §2
# [15] = test system: Salmonella enterica subsp. enterica serovar Typhimurium; assay: Inhibition of Salmonella typhimurium T6PP assessed as Km for substrate using T6P as substrate by Lineweaver-Burk plot analysis; outline: as §2
# Escherichia coli = conditions: 200 uM
# [16] = test system: Bacteroides thetaiotaomicron; conditions: 200 uM
# Ascaris suum [17] = assay: Activity at Ascaris suum T6PP
# [18] = test system: Mycobacterium tuberculosis; assay: Activity at Mycobacterium tuberculosis T6PP
# Shigella boydii [19] = assay: Activity at Shigella boydii T6PP
# [20] = test system: Salmonella enterica subsp. enterica serovar Typhimurium; assay: Activity at Salmonella typhimurium T6PP
# [21] = substrate: O=P(O)(O)OC[C@H]1O[C@@H](Oc2ccccc2)[C@H](O)[C@@H](O)[C@@H]1O; assay: Activity at Brugia malayi T6PP
# [22] = compound: CCCCCCCCc1ccc(O[C@@H]2O[C@H](COS(=O)(=O)O)[C@@H](O)[C@H](O)[C@H]2O)cc1; assay: (§3) Competitive inhibition of Brugia malayi T6PP assessed as Vmax for substrate using T6P as substrate by Lineweaver-Burk plot analysis; outline: as §2
# [23] = compound: CCCCCCCCc1ccc(O[C@H]2O[C@H](COS(=O)(=O)O)[C@@H](O)[C@H](O)[C@H]2O)cc1; assay: as §3; outline: as §2
# [24] = compound: CCCCCCc1ccc(O[C@H]2O[C@H](COS(=O)(=O)O)[C@@H](O)[C@H](O)[C@H]2O)cc1; assay: as §3; outline: as §2
# [25] = compound: O=S(=O)(O)OC[C@H]1O[C@H](OCc2ccccc2)[C@H](O)[C@@H](O)[C@@H]1O; assay: as §3; outline: as §2
# [26] = compound: CCCCCCCCc1ccc(O[C@@H]2O[C@H](COS(=O)(=O)O)[C@@H](O)[C@H](O)[C@H]2O)cc1; assay: (§4) Competitive inhibition of Brugia malayi T6PP assessed as Km for substrate using T6P as substrate by Lineweaver-Burk plot analysis; outline: as §2
# [27] = compound: CCCCCCCCc1ccc(O[C@H]2O[C@H](COS(=O)(=O)O)[C@@H](O)[C@H](O)[C@H]2O)cc1; assay: as §4; outline: as §2
# [28] = compound: CCCCCCc1ccc(O[C@H]2O[C@H](COS(=O)(=O)O)[C@@H](O)[C@H](O)[C@H]2O)cc1; assay: as §4; outline: as §2
# [29] = compound: O=S(=O)(O)OC[C@H]1O[C@H](OCc2ccccc2)[C@H](O)[C@@H](O)[C@@H]1O; assay: as §4; outline: as §2
# [30] = compound: O=S(=O)(O)OC[C@H]1O[C@@H](Oc2ccccc2)[C@H](O)[C@@H](O)[C@@H]1O; assay: (§5) Reversible competitive inhibition of Brugia malayi T6PP assessed as Vmax for substrate using T6P as substrate by Lineweaver-Burk plot analysis
# [31] = compound: O=S(=O)(O)OC[C@H]1O[C@H](Oc2ccccc2)[C@H](O)[C@@H](O)[C@@H]1O; assay: as §5
# [32] = compound: O=S(=O)(O)OC[C@H]1O[C@@H](Oc2ccccc2)[C@H](O)[C@@H](O)[C@@H]1O; assay: (§6) Reversible competitive inhibition of Brugia malayi T6PP assessed as Km for substrate using T6P as substrate by Lineweaver-Burk plot analysis
# [33] = compound: O=S(=O)(O)OC[C@H]1O[C@H](Oc2ccccc2)[C@H](O)[C@@H](O)[C@@H]1O; assay: as §6
# [34] = substrate: CCCCCCCCc1ccc(O[C@H]2O[C@H](COS(=O)(=O)O)[C@@H](O)[C@H](O)[C@H]2O)cc1; conditions: Pseudomonas putida KT2440; 200 uM
# [35] = substrate: CCCCCCCCc1ccc(O[C@H]2O[C@H](COS(=O)(=O)O)[C@@H](O)[C@H](O)[C@H]2O)cc1; conditions: Pseudomonas putida KT2440; 200 uM; remark: listed apart in the source
molecule,measurement,setting,value
O=S(=O)(O)OC[C@H]1O[C@@H](Oc2ccccc2)[C@H](O)[C@@H](O)[C@@H]1O,Ratio,[1],0.52
same,Ratio,Ascaris suum [2],0.92
same,Ratio,Shigella boydii [3],0.76
same,Ratio,[4],0.81
same,Ki,Trehalose-phosphatase [5],800 to 830 µM
CCCCCCCCc1ccc(O[C@H]2O[C@H](COS(=O)(=O)O)[C@@H](O)[C@H](O)[C@H]2O)cc1,Ki,Trehalose-phosphatase [6],5.3 µM
same,Ki,[7],80 to 84 µM
same,Ki,[8],21 µM
same,Ki,[9],56 µM
same,Vmax,Shigella boydii [10],0.897 µM/s
same,Km,Shigella boydii [11],246 µM
same,Vmax,Ascaris suum [12],0.48 µM/s
same,Km,Ascaris suum [13],406 µM
same,Vmax,[14],0.173 µM/s
same,Km,[15],387 µM
same,Vmax,Escherichia coli,0.0605 µM/s
same,Vmax,[16],0.0788 µM/s
O=P(O)(O)OC[C@H]1O[C@@H](Oc2ccccc2)[C@H](O)[C@@H](O)[C@@H]1O,Ratio,[1],0.79
same,Ratio,Ascaris suum [2],0.98
same,Ratio,Shigella boydii [3],0.94
same,Ratio,[4],0.77
same,kcat,Ascaris suum [17],0.96 ×10⁻² /s
same,kcat,[18],0.71 ×10⁻² /s
same,kcat,Shigella boydii [19],0.71 ×10⁻² /s
same,kcat,[20],0.41 ×10⁻² /s
B1,kcat,[21],1.4 ×10⁻² /s
same,Vmax,[22],0.584 µM/s
same,Vmax,[23],0.924 µM/s
same,Vmax,[24],0.375 µM/s
same,Vmax,[25],0.457 µM/s
same,Km,[26],156 µM
same,Km,[27],229 µM
same,Km,[28],234 µM
same,Km,[29],127 µM
same,Vmax,[30],0.57 µM/s
same,Vmax,[31],0.496 µM/s
same,Km,[32],126 µM
same,Km,[33],109 µM
B2,Vmax,[34],0.106 µM/s
same,Vmax,[35],0.0175 µM/s
